According to ChEMBL document CHEMBL1124189, “2-(2-Aryl-2-oxoethylidene)-1,2,3,4-tetrahydropyridines. Novel isomers of 1,4-dihydropyridine calcium channel blockers” (J Med Chem, 1988):

Experiments:
[1] = target: Voltage-gated L-type calcium channel (Rattus norvegicus, UniProt P22002+Q02485+P27732); experiment: Inhibition of [3H]nitrendipine binding to calcium channels in the rat brain.; format: tissue-based
Rattus norvegicus [2] = organism: Rattus norvegicus; experiment: Concentration required to produce 25% increase in coronary flow; format: functional
Summary of the method: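 Langendorff isolated hearts from male rats (400–600 g), pentobarbital 50 mg/kg ip anesthesia, heparin 2000 units ip; retrograde aortic perfusion with modified Krebs-Henseleit bicarbonate buffer, about 15 mL/min for 2–3 min, then constant 70 mmHg pressure, 37 °C; spontaneously beating. Coronary flow taken as percent change from control; EC25 (25% increase) read graphically from at least two hearts.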

Rattus norvegicus [3] = experiment: Concentration required to produce 25% increase in intraventricular pressure(LV dp/dt); format: functional, Cardiac ventricle
Summary of the method: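 Isolated perfused male rat heart (400–600 g; pentobarbital 50 mg/kg ip, heparin 2000 units ip), Krebs-Henseleit bicarbonate buffer at constant 70 mmHg, 37 °C, spontaneous beating; LV dP/dt expressed as percent change from control; concentration giving a 25% increase (or decrease) in LV dP/dt determined graphically, minimum two hearts.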

Oryctolagus cuniculus = organism: Oryctolagus cuniculus; experiment: The compound was tested for inhibition of potassium depolarized Rabbit aorta; format: functional

| SMILES | IC50 [1] [µM] | IC50 (Oryctolagus cuniculus) [µM] | EC25 (Rattus norvegicus [2]) [µM] | EC25 (Rattus norvegicus [3]) [µM] |
| --- | --- | --- | --- | --- |
| CCOC(=O)[C@@H]1/C(=C/C(=O)c2ccccc2)N=C(C)/C(=C(/O)OCC)[C@H]1c1ccccc1C(F)(F)F | 0.2969 |  | <0.1 | >3 |
| CC1=C([N+](=O)[O-])[C@@H](c2ccccc2C(F)(F)F)[C@H](C(=O)c2ccccc2)C(/C=C(\O)c2ccccc2)=N1 | > 1 |  |  |  |
| CCOC(=O)CC1=NC(C)=C(C#N)C(c2ccccc2C(F)(F)F)/C1=C(\O)OCC (configuration not stated) | 0.1496 |  |  |  |
| CCOC(=O)C1C(/C=C(\O)c2ccccc2)=NC(C)=C(C#N)C1c1ccccc1C(F)(F)F (configuration not stated) | 1.021 |  | 0.3 | 3 |
| CCOC(=O)C1=C(C)N=C(/C=C(\O)OCC)C(C(=O)OCC)C1c1ccccc1C(F)(F)F (configuration not stated) | 0.3469 |  | <0.1 | >0.3 |
| CCOC(=O)[C@@H]1C(/C=C(\O)c2ccccc2)=NC2=C(C(=O)CCC2)[C@H]1c1ccccc1C(F)(F)F | > 1 |  | 1.4 | 1.5 |
| CCOC(=O)[C@@H]1/C(=C/C(=O)c2ccc(C)cc2)N=C(C)/C(=C(/O)OCC)[C@H]1c1ccccc1C(F)(F)F | 0.4137 |  | 0.13 | >0.3 |
| CCOC(=O)[C@@H]1/C(=C/C(=O)c2ccc(Cl)cc2)N=C(C)/C(=C(/O)OCC)[C@H]1c1ccccc1C(F)(F)F | 0.1625 |  | <0.1 | <0.1 |
| CCOC(=O)CC1=C(C(=O)OCC)C(c2ccccc2C(F)(F)F)/C(=C(\O)OCC)C(C)=N1 (configuration not stated) | 0.02 |  |  |  |
| CCOC(=O)[C@@H]1C(/C=C(\O)c2ccccc2)=NC(C)=C([N+](=O)[O-])[C@H]1c1ccccc1C(F)(F)F | 0.3358 |  | 0.1 | >0.3 |
| CCOC(=O)C1=C(C)N=C(/C=C(\O)c2ccccc2)[C@@H](C(=O)OCC)[C@@H]1c1ccccc1 | 0.9128 |  | 0.2 | 0.5 |
| COC(=O)C1=C(C)NC(C)=C(C(=O)OC)C1c1ccccc1[N+](=O)[O-] [NIFEDIPINE] |  | 0.2 | 0.01 | 0.3 |
| CCOC(=O)[C@@H]1/C(=C/C(=O)c2ccncc2)N=C(C)/C(=C(/O)OCC)[C@H]1c1ccccc1C(F)(F)F | 0.0255 | 3.1 | 0.03 | >0.3 |
| CCOC(=O)[C@@H]1/C(=C/C(=O)c2ccccc2Cl)N=C(C)/C(=C(/O)OCC)[C@H]1c1ccccc1C(F)(F)F | > 1 |  |  |  |

More lines, main results first:

| IC50 [1] [µM] | IC50 (Oryctolagus cuniculus) [µM] | SMILES | EC25 (Rattus norvegicus [2]) [µM] | EC25 (Rattus norvegicus [3]) [µM] |
| --- | --- | --- | --- | --- |
| 0.1167 | 150 | CCOC(=O)[C@@H]1/C(=C/C(=O)c2ccc(F)cc2)N=C(C)/C(=C(/O)OCC)[C@H]1c1ccccc1C(F)(F)F | 0.3 | >0.3 |
| 0.0317 | 2.7 | CCOC(=O)[C@@H]1/C(=C/C(=O)c2ccc(N(C)C)cc2)N=C(C)/C(=C(/O)OCC)[C@H]1c1ccccc1C(F)(F)F | 0.2 | >0.3 |
| > 1 |  | CCOC(=O)[C@@H]1C(C2=C(O)c3ccccc3CC2)=NC(C)=C(C#N)[C@H]1c1ccccc1C(F)(F)F | 1 | >1 |
| 0.0277 |  | CCOC(=O)[C@@H]1/C(=C/C(=O)c2ccccc2)N=C(C)/C(=C(/O)OCC)[C@H]1c1cccc(Cl)c1Cl | 0.2 | >0.3 |
| > 1 |  | CCOC(=O)C1=C(C)N=C(C2=C(O)c3ccccc3CC2)[C@@H](C(=O)OCC)[C@@H]1c1ccccc1C(F)(F)F |  |  |
| 0.0311 | 17 | CCOC(=O)[C@@H]1/C(=C/C(=O)c2ccccc2)N=C(C)/C(=C(/O)OCC)[C@H]1c1ccccc1[N+](=O)[O-] | 0.1 | 2.2 |
| 0.5914 |  | CCO/C(O)=C1C(C)=N/C(=C\C(=O)c2ccccc2)[C@@H](C(=O)c2ccccc2)[C@@H]\1c1ccccc1C(F)(F)F | 0.38 | 1.2 |
